Tests used:
[1] = tested on: Heart; assay: Biodistribution in ICR mouse heart at 5 to 10 uCi, iv after 1 hr; type: ADME, organism-based; details: in vivo
Method in brief: (§1)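 Male ICR mice (22–25 g) under isoflurane anesthesia; [125I] or [18F] tracer (5–10 μCi) in 0.15 mL of 0.1% bovine serum albumin solution injected into the tail vein. Groups of n = 3 per time point, killed by cervical dislocation. Organs removed, weighed and gamma-counted against diluted aliquots of injected dose, giving % dose/organ and % ID/g. Total blood activity assumed as 7% of body weight.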

[2] = tested on: Blood; assay: Biodistribution in ICR mouse blood at 5 to 10 uCi, iv after 2 hrs; type: ADME, organism-based; details: in vivo; method in brief: as §1
[3] = tested on: Blood; assay: Biodistribution in ICR mouse blood at 5 to 10 uCi, iv after 30 mins; type: ADME, organism-based; details: in vivo, 0.5 h; method in brief: as §1
[4] = tested on: Muscle tissue; assay: Biodistribution in ICR mouse muscle at 5 to 10 uCi, iv after 2 mins; type: ADME, organism-based; details: in vivo; method in brief: as §1
[5] = tested on: Kidney; assay: Biodistribution in ICR mouse kidney at 5 to 10 uCi, iv after 30 mins; type: ADME, organism-based; details: in vivo, 0.5 h; method in brief: as §1
[6] = tested on: Lung; assay: Biodistribution in ICR mouse lung at 5 to 10 uCi, iv after 2 hrs; type: ADME, organism-based; details: in vivo; method in brief: as §1
[7] = tested on: Zone of skin; assay: Biodistribution in ICR mouse skin at 5 to 10 uCi, iv after 2 mins; type: ADME, organism-based; details: in vivo; method in brief: as §1
[8] = tested on: Brain; assay: Biodistribution in ICR mouse brain at 5 to 10 uCi, iv after 2 mins; type: ADME, organism-based; details: in vivo; method in brief: as §1
[9] = tested on: Spleen; assay: Biodistribution in ICR mouse spleen at 5 to 10 uCi, iv after 2 hrs; type: ADME, organism-based; details: in vivo; method in brief: as §1
[10] = tested on: Liver; assay: Biodistribution in ICR mouse liver at 5 to 10 uCi, iv after 30 mins; type: ADME, organism-based; details: in vivo, 0.5 h; method in brief: as §1
[11] = tested on: Thyroid gland; assay: Biodistribution in ICR mouse thyroid at 5 to 10 uCi, iv after 1 hr; type: ADME, organism-based; details: in vivo; method in brief: as §1
[12] = tested on: Kidney; assay: Biodistribution in ICR mouse kidney at 5 to 10 uCi, iv after 1 hr; type: ADME, organism-based; details: in vivo; method in brief: as §1
[13] = Partition coefficient, log P of the compound; type: physicochemical; details: octanol/water
Method in brief: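 [125I] or [18F] tracer mixed with 3 g each of 1-octanol and 0.1 M phosphate buffer pH 7.4. Vortexed 3 min at room temperature, then centrifuged 5 min. Two 0.5 g samples from each layer counted; PC is the ratio of cpm/g in octanol to cpm/g in buffer. The octanol layer was repartitioned until values were consistent.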

[14] = tested on: Lung; assay: Biodistribution in ICR mouse lung at 5 to 10 uCi, iv after 1 hr; type: ADME, organism-based; details: in vivo; method in brief: as §1
[15] = tested on: Heart; assay: Biodistribution in ICR mouse heart at 5 to 10 uCi, iv after 2 mins; type: ADME, organism-based; details: in vivo; method in brief: as §1
[16] = tested on: Spleen; assay: Biodistribution in ICR mouse spleen at 5 to 10 uCi, iv after 30 mins; type: ADME, organism-based; details: in vivo, 0.5 h; method in brief: as §1
[17] = tested on: Muscle tissue; assay: Biodistribution in ICR mouse muscle at 5 to 10 uCi, iv after 2 hrs; type: ADME, organism-based; details: in vivo; method in brief: as §1
[18] = tested on: Liver; assay: Biodistribution in ICR mouse liver at 5 to 10 uCi, iv after 2 hrs; type: ADME, organism-based; details: in vivo; method in brief: as §1
[19] = tested on: Muscle tissue; assay: Biodistribution in ICR mouse muscle at 5 to 10 uCi, iv after 30 mins; type: ADME, organism-based; details: in vivo, 0.5 h; method in brief: as §1
[20] = tested on: Blood; assay: Biodistribution in ICR mouse blood at 5 to 10 uCi, iv after 2 mins; type: ADME, organism-based; details: in vivo; method in brief: as §1
[21] = tested on: Liver; assay: Biodistribution in ICR mouse liver at 5 to 10 uCi, iv after 1 hr; type: ADME, organism-based; details: in vivo; method in brief: as §1
[22] = tested on: Kidney; assay: Biodistribution in ICR mouse kidney at 5 to 10 uCi, iv after 2 mins; type: ADME, organism-based; details: in vivo; method in brief: as §1
[23] = tested on: Liver; assay: Biodistribution in ICR mouse liver at 5 to 10 uCi, iv after 2 mins; type: ADME, organism-based; details: in vivo; method in brief: as §1
[24] = tested on: Lung; assay: Biodistribution in ICR mouse lung at 5 to 10 uCi, iv after 30 mins; type: ADME, organism-based; details: in vivo, 0.5 h; method in brief: as §1
[25] = tested on: Heart; assay: Biodistribution in ICR mouse heart at 5 to 10 uCi, iv after 30 mins; type: ADME, organism-based; details: in vivo, 0.5 h; method in brief: as §1
[26] = tested on: Zone of skin; assay: Biodistribution in ICR mouse skin at 5 to 10 uCi, iv after 30 mins; type: ADME, organism-based; details: in vivo, 0.5 h; method in brief: as §1
[27] = tested on: Blood; assay: Biodistribution in ICR mouse blood at 5 to 10 uCi, iv after 1 hr; type: ADME, organism-based; details: in vivo; method in brief: as §1
[28] = tested on: Brain; assay: Biodistribution in ICR mouse brain at 5 to 10 uCi, iv after 2 hrs; type: ADME, organism-based; details: in vivo; method in brief: as §1
[29] = tested on: Brain; assay: Biodistribution in ICR mouse brain at 5 to 10 uCi, iv after 30 mins; type: ADME, organism-based; details: in vivo, 0.5 h; method in brief: as §1
[30] = tested on: Spleen; assay: Biodistribution in ICR mouse spleen at 5 to 10 uCi, iv after 2 mins; type: ADME, organism-based; details: in vivo; method in brief: as §1
[31] = tested on: Heart; assay: Biodistribution in ICR mouse heart at 5 to 10 uCi, iv after 2 hrs; type: ADME, organism-based; details: in vivo; method in brief: as §1
[32] = tested on: Kidney; assay: Biodistribution in ICR mouse kidney at 5 to 10 uCi, iv after 2 hrs; type: ADME, organism-based; details: in vivo; method in brief: as §1
[33] = tested on: Brain; assay: Biodistribution in ICR mouse brain at 5 to 10 uCi, iv after 1 hr; type: ADME, organism-based; details: in vivo; method in brief: as §1
[34] = tested on: Zone of skin; assay: Biodistribution in ICR mouse skin at 5 to 10 uCi, iv after 2 hrs; type: ADME, organism-based; details: in vivo; method in brief: as §1
[35] = tested on: Muscle tissue; assay: Biodistribution in ICR mouse muscle at 5 to 10 uCi, iv after 1 hr; type: ADME, organism-based; details: in vivo; method in brief: as §1
[36] = tested on: Lung; assay: Biodistribution in ICR mouse lung at 5 to 10 uCi, iv after 2 mins; type: ADME, organism-based; details: in vivo; method in brief: as §1
[37] = tested on: Thyroid gland; assay: Biodistribution in ICR mouse thyroid at 5 to 10 uCi, iv after 30 mins; type: ADME, organism-based; details: in vivo, 0.5 h; method in brief: as §1
[38] = tested on: Spleen; assay: Biodistribution in ICR mouse spleen at 5 to 10 uCi, iv after 1 hr; type: ADME, organism-based; details: in vivo; method in brief: as §1
[39] = tested on: Thyroid gland; assay: Biodistribution in ICR mouse thyroid at 5 to 10 uCi, iv after 2 mins; type: ADME, organism-based; details: in vivo; method in brief: as §1
[40] = tested on: Zone of skin; assay: Biodistribution in ICR mouse skin at 5 to 10 uCi, iv after 1 hr; type: ADME, organism-based; details: in vivo; method in brief: as §1
[41] = tested on: Thyroid gland; assay: Biodistribution in ICR mouse thyroid at 5 to 10 uCi, iv after 2 hrs; type: ADME, organism-based; details: in vivo; method in brief: as §1

Structure (SMILES): CNc1ccc(-c2cn(-c3ccc([125I])cc3)nn2)cc1
- Drug uptake [1]: 1.1 % ID/g
- Drug uptake [2]: 2.06 % ID/g
- Drug uptake [3]: 3.04 % ID/g
- Drug uptake [4]: 0.83 % ID/g
- Drug uptake [5]: 6.43 % ID/g
- Drug uptake [6]: 2.83 % ID/g
- Drug uptake [7]: 1.05 % ID/g
- Drug uptake [8]: 9.4 % ID/g
- Drug uptake [9]: 1.16 % ID/g
- Drug uptake [10]: 11.1 % ID/g
- Drug uptake [11]: 54.2 % ID/g
- Drug uptake [12]: 3.71 % ID/g
- logP [13]: 3
- Drug uptake [14]: 2.82 % ID/g
- Drug uptake [15]: 7.45 % ID/g
- Drug uptake [16]: 1.8 % ID/g
- Drug uptake [17]: 0.47 % ID/g
- Drug uptake [18]: 6 % ID/g
- Drug uptake [19]: 1.07 % ID/g
- Drug uptake [20]: 4.45 % ID/g
- Drug uptake [21]: 6.46 % ID/g
- Drug uptake [22]: 13.4 % ID/g
- Drug uptake [23]: 20.7 % ID/g
- Drug uptake [24]: 4.86 % ID/g
- Drug uptake [25]: 1.79 % ID/g
- Drug uptake [26]: 2.34 % ID/g
- Drug uptake [27]: 2.04 % ID/g
- Drug uptake [28]: 0.43 % ID/g
- Drug uptake [29]: 1.66 % ID/g
- Drug uptake [30]: 4.9 % ID/g
- Drug uptake [31]: 0.89 % ID/g
- Drug uptake [32]: 2.91 % ID/g
- Drug uptake [33]: 0.7 % ID/g
- Drug uptake [34]: 1.6 % ID/g
- Drug uptake [35]: 0.56 % ID/g
- Drug uptake [36]: 16 % ID/g
- Drug uptake [37]: 11.5 % ID/g
- Drug uptake [38]: 1.24 % ID/g
- Drug uptake [39]: 4.38 % ID/g
- Drug uptake [40]: 1.81 % ID/g
- Drug uptake [41]: 62.1 % ID/g

— ChEMBL document CHEMBL1145427, “Quick assembly of 1,4-diphenyltriazoles as probes targeting beta-amyloid aggregates in Alzheimer's disease” (J Med Chem, 2007)
